From ChEMBL document CHEMBL1926544, “Tyrosine-based 1-(S)-[3-hydroxy-2-(phosphonomethoxy)propyl]cytosine and -adenine ((S)-HPMPC and (S)-HPMPA) prodrugs: synthesis, stability, antiviral activity, and in vivo transport studies” (J Med Chem, 2011)

System: Plasma
Experiment: Drug level in CFW Swiss-Webster mouse plasma dosed at 10 mg equivalent of (S)-9-[3-hydroxy-2-(phosphonomethoxy)propyl]adenine/kg, po by LC-MS analysis
Type: ADME, organism-based
Settings: in vivo
Method in brief: (§1)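 CFW Swiss-Webster mice, 4 weeks old, 25 g, fasted 18 h with water. Prodrug given by gavage in water at 10 mg eq (of HPMPA)/kg. Plasma by cardiac puncture at 1, 2, 3, 4 and 8 h, 5 mice per time point, one sample per mouse. Solid-phase extraction, then LC-MS (ESI positive) against internal-standard calibration curves.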
With `CC(C)CNC(=O)[C@@H](N)Cc1ccc(OP2(=O)CO[C@@H](Cn3cnc4c(N)ncnc43)CO2)cc1.Cl` (mixture of isomers; form 2) the Drug uptake was 20%.

System: Human alphaherpesvirus 1
Experiment: Antiviral activity against HSV1 KOS infected in HFF cells incubated for 3 days by plaque reduction assay
Type: functional, organism-based
Settings: Human alphaherpesvirus 1, KOS, HFF, 72 h
Method in brief: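 HFF monolayer plaque reduction, about 100 plaques per well. Drug overlay (100 µM down to 0.03 µM), about 3 days incubation, crystal violet staining, macroscopic plaques counted. IC50 from regression of % plaque reduction relative to no-drug wells. Duplicate; acyclovir run as positive control.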
`Nc1ncnc2c1ncn2C[C@H]1COP(=O)(O)CO1` gave an IC50 of 30 µM. In the case of `COC(=O)[C@H](Cc1ccc(OP2(=O)CO[C@@H](Cn3cnc4c(N)ncnc43)CO2)cc1)NC(=O)[C@@H](N)C(C)C` (mixture of isomers), the IC50 is reported as 35 µM. With `COC(=O)[C@H](N)Cc1ccc(OP2(=O)CO[C@@H](Cn3ccc(N)nc3=O)CO2)cc1` (mixture of isomers) the IC50 was 35 µM. `COC(=O)[C@@H](N)Cc1ccc(OP2(=O)CO[C@@H](Cn3cnc4c(N)ncnc43)CO2)cc1` (mixture of isomers; form 1) gave an IC50 of 25 µM. With `CC(C)(C)NC(=O)[C@H](N)Cc1ccc(OP2(=O)CO[C@@H](Cn3ccc(N)nc3=O)CO2)cc1` (mixture of isomers) the IC50 was 1.5 µM. In the case of `Nc1ccn(C[C@H]2COP(=O)(O)CO2)c(=O)n1` [CYCLIC CIDOFOVIR], the IC50 is reported as 50 µM. With `Nc1nc2c(ncn2COCCO)c(=O)[nH]1` [ACYCLOVIR] the IC50 was 0.6 µM.

Same assay, conditions: hff
Work on `CC(C)CNC(=O)[C@@H](N)Cc1ccc(OP2(=O)CO[C@@H](Cn3cnc4c(N)ncnc43)CO2)cc1.Cl` (mixture of isomers; form 2) yielded an IC50 of 35 µM.

System: not listed separately
Experiment: Antiviral activity against Cowpox virus Brighton infected in HFF cells incubated for 3 days by plaque reduction assay
Type: functional, cell-based, Cowpox virus (Brighton Red)
Settings: Cowpox virus, HFF, 72 h
For `Nc1ncnc2c1ncn2C[C@H]1COP(=O)(O)CO1`, the IC50 was 0.6 µM. Compound `COC(=O)[C@H](Cc1ccc(OP2(=O)CO[C@@H](Cn3cnc4c(N)ncnc43)CO2)cc1)NC(=O)[C@@H](N)C(C)C` (mixture of isomers) has an IC50 of 8 µM. Compound `COC(=O)[C@H](N)Cc1ccc(OP2(=O)CO[C@@H](Cn3ccc(N)nc3=O)CO2)cc1` (mixture of isomers) has an IC50 of 35 µM. With `COC(=O)[C@@H](N)Cc1ccc(OP2(=O)CO[C@@H](Cn3cnc4c(N)ncnc43)CO2)cc1` (mixture of isomers; form 1) the IC50 was 7 µM. Work on `CC(C)(C)NC(=O)[C@H](N)Cc1ccc(OP2(=O)CO[C@@H](Cn3ccc(N)nc3=O)CO2)cc1` (mixture of isomers) yielded an IC50 of 20 µM. With `Nc1ccn(C[C@H]2COP(=O)(O)CO2)c(=O)n1` [CYCLIC CIDOFOVIR] the IC50 was 30 µM.

Same assay, conditions: hff
Work on `CC(C)CNC(=O)[C@@H](N)Cc1ccc(OP2(=O)CO[C@@H](Cn3cnc4c(N)ncnc43)CO2)cc1.Cl` (mixture of isomers; form 2) yielded an IC50 of 2 µM.

System: Human betaherpesvirus 5
Experiment: Antiviral activity against HCMV Towne infected in HFF cells incubated for 10 days by plaque reduction assay
Type: functional, organism-based
Settings: Human betaherpesvirus 5, Towne, HFF, 240 h
Method in brief: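 Towne strain (plaque-purified P0) on HFF cells, about 100 plaques per well. Drug overlay (100 µM down to 0.03 µM), about 10 days incubation, crystal violet staining, microscopic plaques counted. IC50 from regression of % plaque reduction versus no-drug wells. Duplicate; ganciclovir as positive control.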
`Nc1ncnc2c1ncn2C[C@H]1COP(=O)(O)CO1` gave an IC50 of 1.3 µM. For `COC(=O)[C@H](Cc1ccc(OP2(=O)CO[C@@H](Cn3cnc4c(N)ncnc43)CO2)cc1)NC(=O)[C@@H](N)C(C)C` (mixture of isomers), the IC50 was 0.3 µM. Work on `COC(=O)[C@H](N)Cc1ccc(OP2(=O)CO[C@@H](Cn3ccc(N)nc3=O)CO2)cc1` (mixture of isomers) yielded an IC50 of 0.2 µM. For `COC(=O)[C@@H](N)Cc1ccc(OP2(=O)CO[C@@H](Cn3cnc4c(N)ncnc43)CO2)cc1` (mixture of isomers; form 1), the IC50 was 0.45 µM. Compound `CC(C)(C)NC(=O)[C@H](N)Cc1ccc(OP2(=O)CO[C@@H](Cn3ccc(N)nc3=O)CO2)cc1` (mixture of isomers) has an IC50 of less than 0.1 µM.

Same assay, conditions: hff
In the case of `CC(C)CNC(=O)[C@@H](N)Cc1ccc(OP2(=O)CO[C@@H](Cn3cnc4c(N)ncnc43)CO2)cc1.Cl` (mixture of isomers; form 2), the IC50 is reported as 1.3 µM.

System: Vaccinia virus
Experiment: Antiviral activity against Vaccinia virus Copenhagen infected in HFF cells incubated for 3 days by plaque reduction assay
Type: functional, organism-based, Orthopoxvirus vaccinia
Settings: Orthopoxvirus vaccinia, Copenhagen, HFF, 72 h
`Nc1ncnc2c1ncn2C[C@H]1COP(=O)(O)CO1` showed an IC50 of 1 µM. Work on `COC(=O)[C@H](Cc1ccc(OP2(=O)CO[C@@H](Cn3cnc4c(N)ncnc43)CO2)cc1)NC(=O)[C@@H](N)C(C)C` (mixture of isomers) yielded an IC50 of 4 µM. For `COC(=O)[C@H](N)Cc1ccc(OP2(=O)CO[C@@H](Cn3ccc(N)nc3=O)CO2)cc1` (mixture of isomers), the IC50 was 25 µM. In the case of `COC(=O)[C@@H](N)Cc1ccc(OP2(=O)CO[C@@H](Cn3cnc4c(N)ncnc43)CO2)cc1` (mixture of isomers; form 1), the IC50 is reported as 3 µM. In the case of `CC(C)(C)NC(=O)[C@H](N)Cc1ccc(OP2(=O)CO[C@@H](Cn3ccc(N)nc3=O)CO2)cc1` (mixture of isomers), the IC50 is reported as 10 µM.

Same assay, conditions: hff
For `CC(C)CNC(=O)[C@@H](N)Cc1ccc(OP2(=O)CO[C@@H](Cn3cnc4c(N)ncnc43)CO2)cc1.Cl` (mixture of isomers; form 2), the IC50 was 1.5 µM.

System: HFF
Experiment: Cytotoxicity against HFF cells after 48 hrs by visual cytotoxicity observation assay
Type: cell-based, Homo sapiens
Settings: Homo sapiens, HFF, 48 h
In the case of `Nc1ncnc2c1ncn2C[C@H]1COP(=O)(O)CO1`, the IC50 is reported as 100 µM. In the case of `COC(=O)[C@H](Cc1ccc(OP2(=O)CO[C@@H](Cn3cnc4c(N)ncnc43)CO2)cc1)NC(=O)[C@@H](N)C(C)C` (mixture of isomers), the IC50 is reported as greater than 100 µM. `COC(=O)[C@H](N)Cc1ccc(OP2(=O)CO[C@@H](Cn3ccc(N)nc3=O)CO2)cc1` (mixture of isomers) gave an IC50 greater than 100 µM. With `COC(=O)[C@@H](N)Cc1ccc(OP2(=O)CO[C@@H](Cn3cnc4c(N)ncnc43)CO2)cc1` (mixture of isomers; form 1) the IC50 was greater than 100 µM. `CC(C)(C)NC(=O)[C@H](N)Cc1ccc(OP2(=O)CO[C@@H](Cn3ccc(N)nc3=O)CO2)cc1` (mixture of isomers) showed an IC50 greater than 100 µM. `Nc1ccn(C[C@H]2COP(=O)(O)CO2)c(=O)n1` [CYCLIC CIDOFOVIR] showed an IC50 greater than 100 µM.

Same assay, conditions: hff
In the case of `CC(C)CNC(=O)[C@@H](N)Cc1ccc(OP2(=O)CO[C@@H](Cn3cnc4c(N)ncnc43)CO2)cc1.Cl` (mixture of isomers; form 2), the IC50 is reported as 100 µM.

System: KB
Experiment: Cytotoxicity against human KB cells after 48 hrs by crystal violet staining based spectrophotometric analysis
Type: cell-based
Settings: not given
Method in brief: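 KB cells at 5000 per well, left overnight at 37 °C. Compound added at eight concentrations in triplicate, 48 h at 37 °C in CO2 (two population doublings). Cells ethanol-fixed and crystal violet stained; dye eluted with acidified ethanol, read at 570 nm. IC50 by regression of % inhibition against log concentration.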
For `Nc1ncnc2c1ncn2C[C@H]1COP(=O)(O)CO1`, the IC50 was greater than 100 µM. `COC(=O)[C@H](Cc1ccc(OP2(=O)CO[C@@H](Cn3cnc4c(N)ncnc43)CO2)cc1)NC(=O)[C@@H](N)C(C)C` (mixture of isomers) showed an IC50 greater than 100 µM. Compound `COC(=O)[C@H](N)Cc1ccc(OP2(=O)CO[C@@H](Cn3ccc(N)nc3=O)CO2)cc1` (mixture of isomers) has an IC50 greater than 100 µM. For `COC(=O)[C@@H](N)Cc1ccc(OP2(=O)CO[C@@H](Cn3cnc4c(N)ncnc43)CO2)cc1` (mixture of isomers; form 1), the IC50 was greater than 100 µM. In the case of `CC(C)(C)NC(=O)[C@H](N)Cc1ccc(OP2(=O)CO[C@@H](Cn3ccc(N)nc3=O)CO2)cc1` (mixture of isomers), the IC50 is reported as greater than 100 µM. Work on `Nc1ccn(C[C@H]2COP(=O)(O)CO2)c(=O)n1` [CYCLIC CIDOFOVIR] yielded an IC50 greater than 100 µM.

System: Plasma
Experiment: Drug level in CFW Swiss-Webster mouse plasma assessed as (S)-cHPMPA levels dosed at 10 mg equivalent of (S)-9-[3-hydroxy-2-(phosphonomethoxy)propyl]adenine/kg, po by LC-MS analysis
Type: ADME, organism-based
Settings: in vivo
Method in brief: as §1
For `CC(C)CNC(=O)[C@@H](N)Cc1ccc(OP2(=O)CO[C@@H](Cn3cnc4c(N)ncnc43)CO2)cc1.Cl` (mixture of isomers; form 2), the Drug uptake was 80%.
